Results taken from ChEMBL document CHEMBL1157183, “Synthesis and discovery of a novel pyrazole derivative as an inhibitor of apoptosis through modulating integrin beta4, ROS, and p53 levels in vascular endothelial cells” (2008).
Activity calls are given as the source filed them. No cut-off for these calls is given here.

Columns and labels:
HUVEC [1] = test: Inhibition of nuclear DNA condensation in HUVEC cells at 25 uM after 24 hrs by acridine orange staining assay; assay type: functional, cell-based; conditions: Homo sapiens
Summary of the method: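 Serum/FGF-2-deprived HUVECs were treated with 25 µM for 24 h, then stained with acridine orange for 5 min. Nuclear condensation and fragmentation were examined by laser scanning confocal microscopy.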

HUVEC [2] = test: Decrease in integrin beta4 level in HUVEC cells at 25 uM after 24 hrs in absence of serum and FGF2; assay type: functional, Homo sapiens
Summary of the method: (§1)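 HUVECs, passages 10–20, grown to sub-confluence, washed and switched to basal M199 without FBS and FGF-2; 25 µM in DMSO for 12, 24 or 48 h. Comparators were cells kept in M199 with 20% FBS plus 70 ng/mL FGF-2 and cells in basal medium alone. Immunofluorescence used rabbit anti-human integrin β4 and FITC-IgG secondary, read by laser scanning confocal microscopy as relative fluorescence intensity; n = 3.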

HUVEC [3] = test: Suppression of apoptosis in HUVEC cells at 25 uM by MTT assay; assay type: functional, cell-based; conditions: Homo sapiens
Summary of the method: (§2)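 Sub-confluent HUVECs, passages 10–20, were washed and cultured in M199 without serum and FGF-2. They were treated at 5, 10, 20, 25, 50 and 100 µM (DMSO vehicle at a non-toxic final level). Viability was measured by MTT at 24 and 48 h against deprived control and full-medium normal cells; n = 3.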

HUVEC [4] = test: Inhibition of DNA fragmentation in HUVEC cells at 25 uM after 24 hrs by TUNEL assay; assay type: functional, cell-based; conditions: Homo sapiens
Summary of the method: (§3)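 TUNEL staining was done on HUVECs deprived of serum and FGF-2 (basal M199) and treated with 25 µM for 24 h. Apoptotic cells were quantified as a percentage from fluorescent micrographs, relative to deprived control and to cells in M199 with 20% FBS plus 70 ng/mL FGF-2.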

HUVEC [5] = test: Increase in cell viability of HUVEC cells at 25 uM; assay type: functional, cell-based; conditions: Homo sapiens; summary of the method: as §2
HUVEC [6] = test: Induction of apoptosis in HUVEC cells at 50 uM by MTT assay; assay type: functional, cell-based; conditions: Homo sapiens; summary of the method: as §2
HUVEC [7] = test: Decrease in serum and FGF2 deprivation-induced intracellular ROS level in HUVEC cells; assay type: functional, cell-based; conditions: Homo sapiens
Summary of the method: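 Intracellular ROS measured with the DCHF probe, which oxidises to fluorescent DCF. Cells were HUVECs in basal M199 lacking serum and FGF-2, exposed to 25 µM for 12, 24 and 48 h. Fluorescence was imaged by laser scanning confocal microscopy and expressed as relative DCF intensity per cell in the scanned area; n = 3.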

HUVEC [8] = test: Decrease in integrin beta4 level in HUVEC cells at 25 uM after 48 hrs in absence of serum and FGF2; assay type: functional, Homo sapiens; summary of the method: as §1
HUVEC [9] = test: Decrease in serum and FGF2 deprivation-induced p53 level in HUVEC cells; assay type: functional, cell-based; conditions: Homo sapiens
Summary of the method: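 Serum/FGF-2-deprived HUVECs (basal M199) received 25 µM for 12, 24 and 48 h. Comparators were cells in M199 with 20% FBS and 70 ng/mL FGF-2 and untreated deprived cells. p53 was detected by immunofluorescence with rabbit anti-human p53 and FITC-IgG secondary, semiquantified as relative intensity by confocal microscopy; n = 3.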

HUVEC [10] = test: Reduction of serum and FGF2 deprivation-induced apoptosis in HUVEC cells at 25 uM after 24 hrs; assay type: functional, Homo sapiens; parameters: scale not given: the % may be the effect or the level left; summary of the method: as §3
HUVEC [11] = test: Decrease in integrin beta4 level in HUVEC cells at 25 uM after 12 hrs in absence of serum and FGF2; assay type: functional, Homo sapiens; summary of the method: as §1
HUVEC [12] = test: Induction of apoptosis in HUVEC cells at 100 uM by MTT assay; assay type: functional, cell-based; conditions: Homo sapiens; summary of the method: as §2

Structure (SMILES): CCOC(=O)c1c(-c2ccccc2Cl)nn(-c2ccccc2)c1C
- Activity (HUVEC [1]): Active
- Flu intensity (HUVEC [2]): 9.083
- Activity (HUVEC [3]): Active
- Activity (HUVEC [4]): Active
- Activity (HUVEC [5]): Active
- Activity (HUVEC [6]): Active
- Activity (HUVEC [7]): Active
- Flu intensity (HUVEC [8]): 13.14
- Activity (HUVEC [9]): Active
- Activity (HUVEC [10]): 19.16%
- Flu intensity (HUVEC [11]): 6.307
- Activity (HUVEC [12]): Active
